As usually defined, the IC50 is the concentration that gives 50% inhibition. As usually defined, the inhibition is the change of the read-out against control, counted positive when it falls. As usually defined, the Papp is a coefficient for how fast a substance crosses the barrier. The low end stands for slow passage, the high end for fast passage.

The structures appear in SMILES notation. Active and inactive are the calls of the source. No cut-off for these calls is given here. Where only a bound is given, the exact number is not on record here.

Data on one compound can be found in ChEMBL document CHEMBL4138195, “Discovery of novel propargylamine-modified 4-aminoalkyl imidazole substituted pyrimidinylthiourea derivatives as multifunctional agents for the treatment of Alzheimer's disease” (Eur J Med Chem, 2018).

One series addresses T1, Acetylcholinesterase (Rattus norvegicus, UniProt P37136).
T1 sequence (P37136 whole entry): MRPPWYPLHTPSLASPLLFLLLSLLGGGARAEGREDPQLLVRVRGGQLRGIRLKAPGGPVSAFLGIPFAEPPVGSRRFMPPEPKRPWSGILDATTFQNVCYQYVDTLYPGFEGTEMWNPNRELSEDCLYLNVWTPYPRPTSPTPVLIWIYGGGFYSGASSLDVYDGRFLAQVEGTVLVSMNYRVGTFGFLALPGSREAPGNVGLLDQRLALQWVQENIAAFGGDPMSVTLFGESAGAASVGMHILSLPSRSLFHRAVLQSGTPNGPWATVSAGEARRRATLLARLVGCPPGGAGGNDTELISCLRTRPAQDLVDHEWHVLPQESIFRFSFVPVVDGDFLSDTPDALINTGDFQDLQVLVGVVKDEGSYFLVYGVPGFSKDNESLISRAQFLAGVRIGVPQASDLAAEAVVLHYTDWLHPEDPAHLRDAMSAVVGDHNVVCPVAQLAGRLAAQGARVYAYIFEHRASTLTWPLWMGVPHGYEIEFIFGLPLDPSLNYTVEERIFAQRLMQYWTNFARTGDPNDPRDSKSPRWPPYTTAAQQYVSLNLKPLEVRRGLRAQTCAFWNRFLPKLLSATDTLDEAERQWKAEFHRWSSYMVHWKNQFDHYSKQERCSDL
The series can be described thus: Inhibition of AChE in rat cortex homogenate using acetylthiocholine iodide as substrate after 20 mins by Ellman's method. For orientation: DTNB colorimetry detects thiols as they appear.

A further series is filed under the species Rattus norvegicus. Nature of the series: Selectivity index, ratio of IC50 for BuChE in rat serum to IC50 for AChE in rat cortex homogenate. Format: tissue-based.
Series [1] addresses T2, Amine oxidase [flavin-containing] A (Homo sapiens, UniProt P21397).
T2 sequence (P21397 whole entry): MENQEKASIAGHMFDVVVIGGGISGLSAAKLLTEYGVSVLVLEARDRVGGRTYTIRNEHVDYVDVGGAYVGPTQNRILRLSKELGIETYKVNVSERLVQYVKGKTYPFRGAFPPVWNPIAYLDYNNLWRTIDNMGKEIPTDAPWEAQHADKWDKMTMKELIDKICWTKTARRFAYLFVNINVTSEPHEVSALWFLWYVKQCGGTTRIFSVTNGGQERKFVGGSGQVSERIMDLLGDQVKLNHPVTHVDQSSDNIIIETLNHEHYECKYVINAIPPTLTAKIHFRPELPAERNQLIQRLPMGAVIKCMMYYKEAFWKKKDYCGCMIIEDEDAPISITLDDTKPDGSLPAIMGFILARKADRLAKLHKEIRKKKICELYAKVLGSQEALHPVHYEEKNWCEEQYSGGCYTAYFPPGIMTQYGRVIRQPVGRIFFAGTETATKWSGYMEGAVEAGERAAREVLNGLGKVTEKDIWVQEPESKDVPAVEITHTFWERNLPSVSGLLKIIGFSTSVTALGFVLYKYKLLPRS
The series can be described thus: Inhibition of recombinant human MAOA using p-tyramine as substrate preincubated for 15 mins followed by substrate addition measured after 15 mins by Amplex red reagent based fluorescence assay.

Series [2] has as its target T2, Amine oxidase [flavin-containing] A. The series can be described thus: Inhibition of recombinant human MAOA at 50 uM using p-tyramine as substrate preincubated for 15 mins followed by substrate addition measured after 15 mins by Amplex red reagent based fluorescence assay. The following applies: 0.25 h. Put shortly:
(§1)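 Recombinant human MAO-A (12.5 µg/mL) or MAO-B (75 µg/mL) preincubated 15 min at 37 °C with compound (diluted from 10 mM DMSO stock in 50 mM KH2PO4, pH 7.4). Amplex Red working solution added: 2 mM p-tyramine (MAO-A) or benzylamine (MAO-B), 2 U/mL HRP. After 15 min at 37 °C, fluorescence read (ex 545/em 590), background from enzyme-free wells subtracted.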

For the next series, the species on record is Homo sapiens. The series can be described thus: Selectivity index, ratio of IC50 for recombinant human MAOA to IC50 for recombinant human MAOB. Put shortly: as §1
The nature of series [3]: Metal chelating activity assessed as compound-Fe3+ complex formation at 40 uM in presence of FeCl3 after 30 mins by UV-visible spectrophotometric analysis. Put shortly: (§2)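 UV–vis spectra (200–500 nm) of compound at 40 µM final, alone or with CuCl2, FeSO4, FeCl3 or ZnCl2 (20 µM final), after 30 min in 20 mM HEPES, 150 mM NaCl, pH 7.4, at room temperature.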
Series [4] in a line: Metal chelating activity assessed as compound-Zn2+ complex formation at 40 uM in presence of ZnCl2 after 30 mins by UV-visible spectrophotometric analysis. Put shortly:
as §2

The subject of another series is Cortical neurone. Nature of the series: Cytotoxicity against E17 Sprague-Dawley rat primary cortical neurons at 100 uM after 24 hrs by MTT assay. The series is classed as cell-based. Put shortly: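 Primary cortical neurons from E17 SD rat embryos, trypsin-dissociated and cultured 9 days in neurobasal/B27 on poly-L-lysine (3×10^4 cells/well). Treated at 10, 30 and 100 µM for 24 h, with donepezil as reference. MTT (5 mg/mL, 10 µL) for 4 h at 37 °C, absorbance 490 nm, viability as % of vehicle-treated cells; mean ± SEM.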

A further series deals with Mus musculus. Nature of the series: Reversal of scopolamine-induced dementia in ICR mouse assessed as decrease in escape latency time at 30 mg/kg, po administered 40 mins prior to scopolamine-challenge by water maze test. The series is classed as functional, organism-based. Summed up:
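Test compound as HCl salt, 30 mg/kg intragastric, given 40 min before scopolamine (4.5 mg/kg i.p.), which was given 20 min before the water maze. Escape latency and errors (entries into no-exit paths) recorded; mean ± SEM.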

Series [5] addresses Amyloid-beta precursor protein (Homo sapiens) (UniProt P05067). Nature of the series: Inhibition of amyloid beta (1 to 42) (unknown origin) self aggregation at 50 uM incubated at 37 degC for 24 hrs by dot immunoblot assay. Put shortly:
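Aβ1-42 (2000 µM stock in 1% ammonium hydroxide) diluted in […], pH 6.6. Peptide 25 µM ± Cu(II) 25 µM ± compound 50 µM, incubated 37 °C for 24 h. Samples spotted on nitrocellulose, blocked in 5% milk, probed overnight at 4 °C with A11 (oligomers) or 6E10 (total Aβ), HRP secondary, densitometry. N = 4, mean ± SEM; EGCG control.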

The next series can be described thus: in vitro. To be noted: PAMPA. In general terms: PAMPA measures passive passage across an artificial lipid membrane.
Series [6] can be described thus: Inhibition of Cu2+-mediated amyloid beta (1 to 42) (unknown origin) aggregation at 50 uM after 24 hrs by dot blot assay.

Chain of Amyloid-beta precursor protein (Homo sapiens) (P05067 whole entry): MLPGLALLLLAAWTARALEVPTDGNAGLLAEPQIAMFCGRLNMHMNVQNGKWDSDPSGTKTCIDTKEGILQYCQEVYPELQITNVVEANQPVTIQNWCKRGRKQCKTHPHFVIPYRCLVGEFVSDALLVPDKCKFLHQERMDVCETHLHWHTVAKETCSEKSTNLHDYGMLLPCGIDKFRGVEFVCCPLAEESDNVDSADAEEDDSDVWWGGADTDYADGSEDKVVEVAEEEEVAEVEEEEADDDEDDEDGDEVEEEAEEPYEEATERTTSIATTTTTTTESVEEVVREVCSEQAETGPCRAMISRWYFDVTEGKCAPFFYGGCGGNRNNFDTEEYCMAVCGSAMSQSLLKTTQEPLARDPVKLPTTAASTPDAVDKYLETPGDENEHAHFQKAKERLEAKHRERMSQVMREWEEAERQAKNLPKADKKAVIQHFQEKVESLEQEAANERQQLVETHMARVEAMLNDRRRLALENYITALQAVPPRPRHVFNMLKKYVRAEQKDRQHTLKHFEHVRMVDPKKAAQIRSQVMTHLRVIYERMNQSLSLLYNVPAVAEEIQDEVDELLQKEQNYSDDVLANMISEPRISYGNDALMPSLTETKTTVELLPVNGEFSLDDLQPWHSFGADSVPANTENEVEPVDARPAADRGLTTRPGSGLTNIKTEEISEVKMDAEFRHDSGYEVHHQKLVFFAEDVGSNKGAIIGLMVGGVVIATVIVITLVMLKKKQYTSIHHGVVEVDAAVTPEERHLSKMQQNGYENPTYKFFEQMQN

`C#CCN(C)Cc1cn(-c2cc(NC(=S)NCC)ncn2)cn1`: the IC50 is 324 nM at Acetylcholinesterase and over 50000 nM in series [1]. The Ratio IC50 in the series filed under Rattus norvegicus is over 123; in the series filed under Homo sapiens, over 35. The inhibition at 50 µM in [2] was determined as 20.2%. Moreover, the result in [3] and in series [4] was inactive. For the same compound, the Activity result in the series with Cortical neurone is “Toxic”. The outcome with Mus musculus was Active. Besides, in [5], the inhibition entry was “inactive”. Also, in the series “in vitro”, the apparent permeability coefficient (Papp) at 12 h, 100 ug/ml is 3.16 ×10⁻⁶ cm/s. The inhibition result in [6] is “Active”.
